Screening results: PubChem BioAssay, Johns Hopkins Ion Channel Center
KCNK3 inh = human KCNK3 channel inhibition, primary screen. AID 602410. O14649. B-score at 10 µM. 0.84% of 340,000 active. CHO-KCNK3 thallium flux, FluxOR fluorescence; active compounds read low;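 active means B-score under library mean minus 4 SD, starting fluorescence ratio at most library mean plus 5 SD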;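 further: more negative B-score means stronger inhibition of thallium flux through KCNK3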
hERG rescue = shields human hERG channel from block by proarrhythmic agents | CHO-hERG, FluxOR thallium flux, dofetilide IC70 present | activation (rescue from dofetilide block), less the hit threshold, % at 10 µM | 0.51% of 310,000 active | AID 1511;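 active means activation above the mean of controls blocked by dofetilide plus 5 SD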;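 further: thallium influx through hERG after potassium depolarization seen as dye fluorescence rise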
KCNK9 inh = inhibitors of human KCNK9 two-pore domain potassium channel. Q9NPC2. B-score at 10 µM. 1.2% of 310,000 active. AID 488922. HEK293 KCNK9, FluxOR thallium flux fluorescence; active compounds read low;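 active means ratio B-score over 3 SD below the library mean, with starting fluorescence within 5 SD of its mean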;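 further: negative B-score means less thallium flux so channel inhibition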
KCNQ1 pot = potentiators or activators of human KCNQ1 potassium channel; P51787; B-score at 10 µM; CHO-K1 KCNQ1, thallium flux FluxOR fluorescence; active compounds read high; 0.35% of 310,000 active;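 active means fluorescence ratio B-score, a plate-corrected score, at least three library SD, with initial intensity B-score within 5 SD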
Target sequence (P51787 whole entry, looked up): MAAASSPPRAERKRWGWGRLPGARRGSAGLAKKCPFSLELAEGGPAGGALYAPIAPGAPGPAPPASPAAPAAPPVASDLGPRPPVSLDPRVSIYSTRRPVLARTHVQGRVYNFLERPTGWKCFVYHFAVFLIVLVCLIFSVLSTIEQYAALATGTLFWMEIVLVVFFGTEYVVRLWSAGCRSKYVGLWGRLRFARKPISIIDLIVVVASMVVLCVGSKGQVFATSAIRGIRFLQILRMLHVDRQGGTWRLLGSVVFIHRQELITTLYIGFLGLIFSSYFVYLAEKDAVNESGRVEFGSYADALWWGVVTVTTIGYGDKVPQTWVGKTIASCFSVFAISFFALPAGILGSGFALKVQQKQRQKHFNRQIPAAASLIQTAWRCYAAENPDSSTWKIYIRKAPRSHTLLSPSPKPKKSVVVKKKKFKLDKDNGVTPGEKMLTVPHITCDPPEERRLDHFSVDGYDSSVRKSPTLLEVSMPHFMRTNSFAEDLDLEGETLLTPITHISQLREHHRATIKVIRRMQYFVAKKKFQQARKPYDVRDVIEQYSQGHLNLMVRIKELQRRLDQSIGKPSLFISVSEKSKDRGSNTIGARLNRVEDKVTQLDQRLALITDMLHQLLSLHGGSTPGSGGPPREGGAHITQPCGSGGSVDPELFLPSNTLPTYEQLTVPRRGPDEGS
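Assay system: CHO-K1 cells stably expressing KCNQ1. Medium: assay buffer for compound exposure, DMSO matched across wells. Timing: 37 °C overnight plating, 90-min dark dye load, 20-min compound pretreatment. Signal: kinetic FluxOR fluorescence, 10 s baseline plus 110 s post-stimulus.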
KCNQ1 inh = blocks the human KCNQ1 potassium channel; P51787; CHO-K1 KCNQ1, FluxOR thallium flux fluorescence; active compounds read high; B-score at 10 µM; 1.3% of 310,000 active;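 active means compounds whose thallium flux B-score, printed positive for inhibition, exceeds three library SD while starting fluorescence stays within three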;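 further: channel opened by potassium depolarization with thallium stimulus after 20 min compound exposure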
KCNQ1 block val = reconfirmed blocker of the human KCNQ1 potassium channel; shares compounds with KCNQ1 inh; KCNQ1 cell line, FluxOR thallium flux fluorescence; inhibition, % at 10 µM; 93% of 1,600 active; AID 588353;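 active means primary screen active, with duplicate mean exceeding buffer control mean plus 3 SD of buffer wells, cut at about 28% in these data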;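 further: 0% = buffer control ratio and 100% = XE991 inhibitor control ratio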
CHO Tl flux = KCNQ1 inhibitor counter-screen hit in parental CHO cells; fluorescence ratio (Tl flux) at 10 µM; shares compounds with KCNQ1 inh; 21% of 1,600 active; parental CHO-K1, FluxOR thallium flux fluorescence ratio; active compounds read low; zero means no signal rise above baseline;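 active means mean of duplicate thallium-flux fluorescence ratios in parental host cells more than 5 SD below the buffer control mean, cut at about 0.38 in these data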;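 further: ratio is peak minus minimum fluorescence divided by baseline fluorescence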
KCNQ1 ephys val = confirmation of human KCNQ1 potassium channel inhibitors by electrophysiology; calls only at 10 µM; KCNQ1-CHO cells, automated patch clamp current; 20% of 490 active; shares compounds with KCNQ1 inh;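 active means KCNQ1 current drop exceeding 3 SD of negative control wells, seen in both duplicate runs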;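 further: steady state current during a 2 s step from -80 to +40 mV; negative values mean current inhibition and positive values mean potentiation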
KCNQ2 spec = rat KCNQ2 inhibition in KCNQ1 inhibitor specificity screen; 71% of 1,600 active; KCNQ2 cells, FluxOR thallium flux fluorescence; inhibition, % at 10 µM; shares compounds with KCNQ1 inh;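 active means mean percent inhibition of the KCNQ2 thallium signal more than 5 SD above the buffer-only control wells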;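 further: KCNQ2 expressed in CHO cells; 0% = buffer control wells and 100% = XE-991 inhibitor control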
KCNQ1-KCNE1 inh = selectivity of KCNQ1 inhibitors: inhibition of human KCNQ1/KCNE1 channel. shares compounds with KCNQ1 inh. KCNQ1/KCNE1 cells, FluxOR thallium flux fluorescence. inhibition, % at 10 µM. 77% of 1,600 active. AID 652147;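 active means mean percent inhibition of duplicate wells above the buffer-only control mean plus 3 SD of those controls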;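 further: 0% = buffer only wells and 100% = XE-991 inhibitor control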
The depositor's hits bear a star; i = inactive; nt = no result given; + = active, no number. Sampled rows, rich in hits. Any-hit rate of the full collection: about 3.1%.

SMILES	KCNK3 inh	hERG rescue	KCNK9 inh	KCNQ1 pot	KCNQ1 inh	KCNQ1 block val	CHO Tl flux	KCNQ1 ephys val	KCNQ2 spec	KCNQ1-KCNE1 inh
CCc1ccc(-c2nc(SCC(=O)N3CCOCC3)n[nH]2)cc1	i	10*	i	i	i	nt	nt	nt	nt	nt
COc1ccc(C(NC(=O)C2CCCCC2)c2c(O)ccc3ccccc23)cc1 (stereo unspecified)	i	-5	i	i	7*	82*	0.43	nt	89%*	92%*
NC(=O)C1CCN(CC(O)COc2ccc(-c3ccccc3)cc2)CC1 (stereo unspecified)	i	-11	i	i	i	nt	nt	nt	nt	nt
CC(OC(=O)c1cc(S(=O)(=O)N2CCOCC2)ccc1Br)C(=O)N1CCOCC1 (stereo unspecified)	i	nt	nt	nt	nt	nt	nt	nt	nt	nt
COc1ccc(NC(=O)C2Cc3cc(S(=O)(=O)N4CCCCC4)ccc3N2C(C)=O)cc1Cl (stereo unspecified)	i	-10	i	i	i	nt	nt	nt	nt	nt
O=C(Nc1cccc(Cl)c1)Nc1ccc2nccnc2c1	i	-8	i	i	7*	98*	0.43	i	92%*	100%*
Cc1ccc(NC(=O)c2sc3nc(C)nc(N4CCN(c5ccccn5)CC4)c3c2C)c(C)c1	i	-13	i	i	8*	84*	0.46	nt	97%*	98%*
Nc1ccc(-c2c3ccc(=O)cc-3oc3cc(O)ccc23)cc1C(=O)O	i	-52	i	i	24*	+	0.0075*	nt	i	i
Cc1cccc(OCc2nc(C#N)c(N3CC(C)CC(C)C3)o2)c1 (stereo unspecified)	-12*	-11	i	i	8*	103*	0.38*	nt	i	104%*
Cc1ccc(F)cc1NCC(=O)Nc1ccc(Br)cc1	i	-17	i	i	8*	70*	0.49	nt	99%*	78%*
CCOC(=O)C1=C(CC)Nc2ccccc2N=C1NC(=O)Nc1ccc(Cl)c(Cl)c1	i	-4	-6.9*	i	11*	116*	0.52	i	i	i
O=C(c1cccc(NS(=O)(=O)c2ccc(F)c(F)c2)c1)N1CCN(C(c2ccccc2)c2ccccc2)CC1	i	-15	i	i	11*	131*	0.4	i	109%*	155%*
CCC(=O)NNc1nc2c(C)cc(C)cc2s1	i	-8	i	i	i	nt	nt	nt	nt	nt
CCN(CC(=O)NCc1cccs1)C(=O)/C=C/c1cc(Br)ccc1OC(F)F	i	nt	nt	nt	nt	nt	nt	nt	nt	nt
CCN(CC)c1ccc(O)c(C=Nc2ccc(C)c(C)c2)c1	i	-9	i	i	11*	150*	0.44	i	110%*	166%*
COc1ccc(NC(=O)CCN2CCN(c3ccc(F)cc3)CC2)cc1	i	-3	i	i	i	nt	nt	nt	nt	nt
COc1nc(Nc2cccc([N+](=O)[O-])c2)nc(OC)n1	i	-6	i	i	i	nt	nt	nt	nt	nt
COc1cccc(C(=O)NCc2ccc(N3CCN(C(=O)OC(C)(C)C)CC3)cc2)c1	i	-14	i	i	i	nt	nt	nt	nt	nt
Cc1cc(C(=O)OCc2nnc(-c3ccccc3)o2)c(C)n1-c1ccccc1	i	-8	i	i	10*	132*	0.33*	nt	108%*	173%*
Cc1nnc(SCC(=O)Nc2ccccc2NC(=O)CSc2nnc(C)s2)s1	i	-13	i	i	i	nt	nt	nt	nt	nt
N#CCC(=O)NNC(=S)Nc1ccccc1C(F)(F)F	i	-19	i	i	i	nt	nt	nt	nt	nt
COc1ccccc1COC(=O)c1ccc(S(=O)(=O)N2CCOCC2)cc1	i	nt	nt	nt	nt	nt	nt	nt	nt	nt
COc1ccccc1C(=O)NC(CCSC)C(=O)OC(C)C(N)=O (stereo unspecified)	i	-2	i	i	i	nt	nt	nt	nt	nt
NS(=O)(=O)c1ccc(NC(=O)CN2CCN(S(=O)(=O)c3cccs3)CC2)cc1	i	nt	nt	nt	nt	nt	nt	nt	nt	nt
C=CCn1c(=O)c2ccccc2n2c(=S)[nH]nc12	i	-6	i	i	i	nt	nt	nt	nt	nt
SMILES	KCNK3 inh	hERG rescue	KCNK9 inh	KCNQ1 pot	KCNQ1 inh	KCNQ1 block val	CHO Tl flux	KCNQ1 ephys val	KCNQ2 spec	KCNQ1-KCNE1 inh
O=C(/C=C/c1ccccc1)NCC(=O)N/N=C/c1ccco1	i	-5	i	i	i	nt	nt	nt	nt	nt
COc1ccccc1NC(=O)CSc1nc2ccccc2nc1N1CC(C)OC(C)C1 (stereo unspecified)	i	-12	i	i	8*	86*	0.45	nt	106%*	118%*
Nc1ccc2nc3c(=O)n(C4CCCCC4)c(=O)[nH]c3nc2c1	i	-50	i	i	24*	+	0.1*	nt	i	i
S=C(NCCN(C1CCCCC1)C1CCCC1)Nc1cccc(Cl)c1	i	-13	i	i	6*	80*	0.43	nt	92%*	i
Cc1ccc(NC(=O)/C(C#N)=C(\N)C(Cl)(Cl)Cl)nc1	i	-18	i	i	i	nt	nt	nt	nt	nt
N#Cc1ccc(NC(=O)Nc2cccc(C#N)c2)cc1	i	-26	i	i	7*	49*	0.49	nt	i	i
CC(NC(=O)c1cc(S(=O)(=O)N2CCCC2)ccc1Cl)c1ccccn1 (stereo unspecified)	i	nt	nt	nt	nt	nt	nt	nt	nt	nt
Cc1ccc2[nH]c3c(NCc4ccco4)ncnc3c2c1	i	-20	i	i	9*	102*	0.45	i	70%*	39%*
COc1cccc(C(=O)Nc2ccc3nc(N4CCOCC4)cc(C)c3c2)c1	i	-16	i	i	7*	+	0.46	i	i	i
COc1ccc(C)cc1NC(=O)CSc1nc2ccccc2nc1N1CC(C)OC(C)C1 (stereo unspecified)	i	-9	i	i	7*	105*	0.44	i	95%*	121%*
COc1ccc(S(=O)(=O)NNC(=O)c2csc(-n3nc(C)cc3C(F)(F)F)n2)cc1OC	i	-4	i	i	i	nt	nt	nt	nt	nt
Cc1ccc(C(=O)OCC(=O)Nc2cc(C(C)(C)C)no2)c(C)c1	i	nt	nt	nt	nt	nt	nt	nt	nt	nt
CCn1c(C)nc2cc(C(=O)OC(C(F)(F)C(F)F)C(F)(F)C(F)F)ccc21	i	-22	i	i	9*	131*	0.4	i	89%*	116%*
